Source: ChEMBL document CHEMBL5316292 (J Med Chem, 2023)
Calls of active or inactive are those of the source. The rule behind the calls is not given here.

How the values were obtained:
LNCaP = experiment: Antiproliferative activity against androgen-sensitive human LNCaP cells assessed as reduction in cell viability measured after 72 hrs by MTS assay; format: functional, cell-based
How it was run: (§1)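 MTS viability assay run in triplicate wells. Serial dilutions in DMSO were given, with DMSO as negative control and doxorubicin as positive control, and incubated 72 h. MTS reagent was added for 2 h and absorbance read at 490 nm. % cytotoxicity = (A_medium − A_treatment)/A_medium × 100. EC50 ± SD was taken from dose-response curves of at least three independent experiments.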

[1] = Antiproliferative activity against human Androgen-resistant 22Rv1 cells assessed as reduction in cell viability measured after 72 hrs by MTS assay; format: functional, cell-based; settings: 22Rv1, 72 h; how it was run: as §1
[2] = Cytotoxicity against HFF cells assessed as reduction in cell viability measured after 72 hrs by MTS assay; format: toxicity, cell-based; settings: human; how it was run: as §1
[3] = target: T1, Bromodomain-containing protein 3 (Homo sapiens, UniProt Q15059); experiment: Inhibition of BRD3-BD1 (unknown origin) by fluorescence polarization assay
How it was run: (§2)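 FP competition assay using the fluorescein-labeled PCC conjugate (4 nM) as tracer. Recombinant His-tagged BRD bromodomain (20–400 nM) in 50 mM HEPES pH 7.4, 150 mM NaCl, 0.5 mM TCEP, 0.05% Tween-20. DMSO-matched serial dilutions were added and the plate incubated. Read at ex 485/em 535 nm, with G-factor zeroed on tracer alone. Triplicate data were curve-fitted, error SEM.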
Target sequence in this assay (Q15059 whole entry): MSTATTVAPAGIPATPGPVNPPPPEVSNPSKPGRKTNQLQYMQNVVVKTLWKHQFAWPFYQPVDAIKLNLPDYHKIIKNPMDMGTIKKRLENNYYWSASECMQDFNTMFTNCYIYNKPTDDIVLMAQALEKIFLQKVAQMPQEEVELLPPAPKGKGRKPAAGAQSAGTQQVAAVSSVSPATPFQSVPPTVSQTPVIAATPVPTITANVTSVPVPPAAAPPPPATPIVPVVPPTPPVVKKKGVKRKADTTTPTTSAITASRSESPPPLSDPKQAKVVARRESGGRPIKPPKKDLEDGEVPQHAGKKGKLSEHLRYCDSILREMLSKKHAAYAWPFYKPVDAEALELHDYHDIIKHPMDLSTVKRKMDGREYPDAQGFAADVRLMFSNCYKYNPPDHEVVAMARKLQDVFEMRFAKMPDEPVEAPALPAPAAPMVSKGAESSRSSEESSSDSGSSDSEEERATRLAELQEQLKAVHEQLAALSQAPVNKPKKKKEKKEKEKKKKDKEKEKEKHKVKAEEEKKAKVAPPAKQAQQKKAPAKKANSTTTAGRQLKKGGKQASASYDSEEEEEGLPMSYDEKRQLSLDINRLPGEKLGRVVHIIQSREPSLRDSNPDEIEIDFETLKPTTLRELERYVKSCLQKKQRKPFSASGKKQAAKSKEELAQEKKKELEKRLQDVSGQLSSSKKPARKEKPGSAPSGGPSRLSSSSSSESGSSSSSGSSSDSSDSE

[4] = target: T1, Bromodomain-containing protein 3; experiment: Inhibition of BRD3-BD2 (unknown origin) by fluorescence polarization assay; how it was run: as §2
Target sequence in this assay (Q15059 whole entry): as above

[5] = target: T2, Bromodomain-containing protein 4 (Homo sapiens, UniProt O60885); experiment: Inhibition of BRD4-BD1 (unknown origin) by fluorescence polarization assay; how it was run: as §2
[6] = target: T2, Bromodomain-containing protein 4; experiment: Inhibition of BRD4-BD2 (unknown origin) by fluorescence polarization assay; how it was run: as §2
PC-3 [7] = experiment: Antiproliferative activity against androgen-insensitive human PC-3 cells assessed as reduction in cell viability measured after 72 hrs by MTS assay; format: functional, cell-based; settings: PC-3, 72 h; how it was run: as §1
DU-145 = experiment: Antiproliferative activity against AR-negative human DU-145 cells assessed as reduction in cell viability measured after 72 hrs by MTS assay; settings: DU-145, 72 h
VCaP [8] = experiment: Antiproliferative activity against AR-positive human VCaP cells assessed as reduction in cell viability measured after 72 hrs by MTS assay; format: functional, cell-based
How it was run: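 VCaP cells in 96-well plates, compound serially diluted in DMSO and run in triplicate wells for 72 h. MTS reagent added for 2 h, absorbance read at 490 nm. % cytotoxicity = (A_medium − A_treatment)/A_medium × 100. EC50 and SD taken from dose-response curves, at least three independent experiments.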

VCaP [9] = experiment: Downregulation of BRD2 mRNA levels in human VCaP cells at 25 to 2500 nM incubated for 24 hrs by qRT-PCR analysis; format: functional, cell-based; settings: dose 25-2500 nM
How it was run: (§3)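 VCaP cells grown to 50% confluence, then treated with compound or DMSO (Methods state 16 h, legend states 24 h). Total RNA isolated, cDNA made from 1 µg RNA, SYBR Green qPCR run in triplicate. Expression by ΔΔCt, normalised to GAPDH. Three independent experiments, SEM.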

VCaP [10] = experiment: Downregulation of BRD3 mRNA levels in human VCaP cells at 25 to 2500 nM incubated for 24 hrs by qRT-PCR analysis; format: functional, cell-based; settings: dose 25-2500 nM; how it was run: as §3
VCaP [11] = experiment: Downregulation of BRD4 mRNA levels in human VCaP cells at 25 to 2500 nM incubated for 24 hrs by qRT-PCR analysis; format: functional, cell-based; settings: dose 25-2500 nM; how it was run: as §3
VCaP [12] = experiment: Downregulation of TMPRSS2 gene levels in human VCaP cells incubated for 24 hrs by qRT-PCR analysis; format: functional, cell-based; settings: dose 25-2500 nM; how it was run: as §3
VCaP [13] = experiment: Downregulation of ERG gene levels in human VCaP cells incubated for 24 hrs by qRT-PCR analysis; format: functional, cell-based; settings: dose 25-2500 nM; how it was run: as §3
VCaP [14] = experiment: Downregulation of PSA […] expression in human VCaP cells incubated for 24 hrs by qRT-PCR analysis; format: functional, cell-based; settings: dose 25-2500 nM; how it was run: as §3
VCaP [15] = experiment: Downregulation of AR […] expression in human VCaP cells at 25 to 2500 nM incubated for 24 hrs by qRT-PCR analysis; format: functional, cell-based; settings: dose 25-2500 nM; how it was run: as §3
[16] = target: Bromodomain-containing protein 2 (Homo sapiens, UniProt P25440); experiment: Induction of BRD2 degradation in human MDA-MB-231 cells assessed as decrease in BET half life at 50 ug/ml incubated for 8 hrs by immunoblotting analysis; format: cell-based; settings: dose 50.0 µg/ml
How it was run: (§4)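 MDA-MB-231 time-course. Cells given 50 µg/mL cycloheximide plus DMSO, or 50 µg/mL cycloheximide plus 10 µM compound. RIPA lysates immunoblotted for BRD2, BRD3 and BRD4 with GAPDH as control.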

[17] = target: T1, Bromodomain-containing protein 3; experiment: Induction of BRD3 degradation in human MDA-MB-231 cells assessed as decrease in BET half life at 50 ug/ml incubated for 8 hrs by immunoblotting analysis; format: cell-based; settings: dose 50.0 µg/ml; how it was run: as §4
Target sequence in this assay (Q15059 2-726 limits assumed): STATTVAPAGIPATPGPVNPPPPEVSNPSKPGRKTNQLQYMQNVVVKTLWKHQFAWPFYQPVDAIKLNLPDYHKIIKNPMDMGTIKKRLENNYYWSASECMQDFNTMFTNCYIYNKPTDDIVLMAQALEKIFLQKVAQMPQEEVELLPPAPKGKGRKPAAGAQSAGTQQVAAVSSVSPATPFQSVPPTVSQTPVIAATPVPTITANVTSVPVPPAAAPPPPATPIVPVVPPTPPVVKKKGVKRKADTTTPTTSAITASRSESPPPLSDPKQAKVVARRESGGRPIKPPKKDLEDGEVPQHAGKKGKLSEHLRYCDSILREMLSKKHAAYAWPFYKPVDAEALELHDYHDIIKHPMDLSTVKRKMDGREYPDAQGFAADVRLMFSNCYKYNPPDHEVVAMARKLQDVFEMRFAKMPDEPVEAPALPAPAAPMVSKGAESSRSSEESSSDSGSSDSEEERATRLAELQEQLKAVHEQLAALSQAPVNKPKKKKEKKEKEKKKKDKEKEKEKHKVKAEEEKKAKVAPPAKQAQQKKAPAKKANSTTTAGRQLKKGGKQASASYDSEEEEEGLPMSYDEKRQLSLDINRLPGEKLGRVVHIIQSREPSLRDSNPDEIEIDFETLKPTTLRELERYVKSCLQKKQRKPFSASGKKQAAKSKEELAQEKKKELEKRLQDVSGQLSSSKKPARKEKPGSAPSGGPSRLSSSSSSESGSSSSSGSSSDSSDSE

[18] = target: T2, Bromodomain-containing protein 4; experiment: Induction of BRD4 degradation in human MDA-MB-231 cells assessed as decrease in BET half life at 50 ug/ml incubated for 8 hrs by immunoblotting analysis; format: cell-based; settings: dose 50.0 µg/ml; how it was run: as §4
[19] = target: T1, Bromodomain-containing protein 3; experiment: Induction of BRD3 degradation in human PC-3 cells incubated for 16 hrs by immunoblotting analysis; format: cell-based
How it was run: (§5)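 MDA-MB-231 or PC-3 cells at 50% confluence in DMEM/10% FBS/pen-strep, treated 16 h with doses falling tenfold from 10 µM to 1 nM. RIPA lysates immunoblotted for BRD2, BRD3 and BRD4 with GAPDH as control. DC50 derived from band densitometry. SEM, n = 2.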
Target sequence in this assay (Q15059 2-726 limits assumed): as above

[20] = target: T2, Bromodomain-containing protein 4; experiment: Induction of BRD4 degradation in human PC-3 cells incubated for 16 hrs by immunoblotting analysis; format: cell-based; how it was run: as §5
[21] = Cytotoxicity against human WI-38 cells assessed as reduction in cell viability measured after 72 hrs by MTS assay; format: toxicity, cell-based; how it was run: as §1
PC-3 [22] = experiment: Cytotoxicity against human PC-3 cells assessed as reduction in cell viability measured after 5 days by Cell-Titer glo assay; format: functional, cell-based; settings: PC-3, 120 h

Bromodomain-containing protein 2, sequence (P25440 whole entry, looked up): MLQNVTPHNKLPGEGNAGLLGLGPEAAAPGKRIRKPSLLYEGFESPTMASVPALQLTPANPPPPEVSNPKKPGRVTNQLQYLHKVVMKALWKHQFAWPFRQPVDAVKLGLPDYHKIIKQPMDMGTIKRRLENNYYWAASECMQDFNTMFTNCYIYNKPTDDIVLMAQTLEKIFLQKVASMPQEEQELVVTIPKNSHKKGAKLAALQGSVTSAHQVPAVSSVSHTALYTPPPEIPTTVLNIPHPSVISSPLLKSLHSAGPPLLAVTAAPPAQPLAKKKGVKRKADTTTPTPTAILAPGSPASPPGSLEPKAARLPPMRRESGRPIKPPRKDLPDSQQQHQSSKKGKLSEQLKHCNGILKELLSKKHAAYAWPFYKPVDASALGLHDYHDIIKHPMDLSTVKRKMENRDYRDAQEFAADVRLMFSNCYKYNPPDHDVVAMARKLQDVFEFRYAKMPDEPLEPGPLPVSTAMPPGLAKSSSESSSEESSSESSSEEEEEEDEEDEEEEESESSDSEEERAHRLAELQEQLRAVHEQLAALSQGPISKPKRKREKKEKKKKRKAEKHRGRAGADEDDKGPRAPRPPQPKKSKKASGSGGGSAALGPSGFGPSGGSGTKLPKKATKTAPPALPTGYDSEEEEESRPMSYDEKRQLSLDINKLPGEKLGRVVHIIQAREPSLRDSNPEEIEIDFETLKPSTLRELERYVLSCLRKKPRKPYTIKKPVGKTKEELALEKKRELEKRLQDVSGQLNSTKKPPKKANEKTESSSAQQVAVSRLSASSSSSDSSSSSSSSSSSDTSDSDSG

SMILES	EC50 (LNCaP)	EC50 [1]	EC50 at 72 h [2]	IC50 [3]	IC50 [4]	IC50 [5]	IC50 [6]	EC50 (PC-3 [7])	EC50 (DU-145)	further results
CC1=C(C)C(=O)O[C@@H]([C@](C)(O)[C@]2(O)CC[C@@]3(O)[C@@H]4C[C@H]5O[C@]56CC=CC(=O)[C@]6(C)[C@H]4CC[C@]23C)C1 [WITHANOLIDE E]	60 nM	70 nM	> 10000 nM	2950 nM	720 nM	556 nM	1520 nM			
CC(=O)OC[C@]12CC[C@H]3[C@@H](C[C@H]4O[C@]45CC=CC(=O)[C@]35C)[C@]1(O)CC[C@@]2(O)[C@@](C)(O)[C@H]1C[C@]2(C)O[C@]2(C)C(=O)O1	412 nM	177 nM	> 2000 nM	2360 nM	755 nM	1930 nM	5630 nM	425 nM	1470 nM	
CC1=C(CO)C(=O)O[C@@H]([C@@H](C)[C@H]2CC[C@H]3[C@@H]4C[C@H]5O[C@]56[C@@H](O)C=CC(=O)[C@]6(C)[C@H]4CC[C@]23C)C1 [WITHAFERIN A]	870 nM		> 6800 nM	> 20000 nM	> 20000 nM	> 20000 nM	> 20000 nM	410 nM		
Cc1sc2c(c1C)C(c1ccc(Cl)cc1)=N[C@@H](CC(=O)OC(C)(C)C)c1nnc(C)n1-2	162 nM	230 nM	> 2000 nM					> 2000 nM	> 2000 nM	EC50 (VCaP [8]): 160 nM; Activity (VCaP [9]): inactive; Activity (VCaP [10]): inactive; Activity (VCaP [11]): inactive; Activity (VCaP [12]): Active; Activity (VCaP [13]): Active; Activity (VCaP [14]): Dose-Dependent Effect; Activity (VCaP [15]): inactive
CC(=O)OC[C@]12CC[C@H]3[C@@H](CC=C4C=CCC(=O)[C@@]43C)[C@]1(O)CC[C@@]2(O)[C@@](C)(O)[C@H]1CC(C)=C(C)C(=O)O1	1100 nM		> 3000 nM	262 nM	131 nM	909 nM	294 nM	3100 nM		
CC(=O)OC[C@]12CC[C@H]3[C@@H](C[C@H]4O[C@]45CCCC(=O)[C@]35C)[C@]1(O)CC[C@@]2(O)[C@@](C)(O)[C@H]1C[C@@H](C)[C@@H](C)C(=O)O1	> 2000 nM	> 2000 nM	> 2000 nM	> 20000 nM	> 20000 nM	3870 nM	1830 nM	> 2000 nM	> 2000 nM	
CC(=O)OC[C@]12CC[C@H]3[C@@H](C[C@@H]4O[C@@]45CC=CC(=O)[C@]35C)[C@]1(O)CC[C@@]2(O)[C@@](C)(O)[C@H]1CC(C)=C(C)C(=O)O1	320 nM		> 12000 nM	89.7 nM	4260 nM	31.2 nM	10800 nM	1200 nM		
CC(=O)OC[C@]12CC[C@H]3[C@@H](CC=C4CC=CC(=O)[C@@]43C)[C@]1(O)CC[C@@]2(O)[C@@](C)(O)[C@H]1CC(C)=C(C)C(=O)O1	130 nM	70 nM	> 3000 nM	18 nM	15800 nM	19.3 nM	3920 nM	130 nM		
C[C@@H]1C[C@@H]([C@H](O)CC2CC(=O)NC(=O)C2)C(=O)[C@@H](C)C1										Activity [16]: inactive; Activity [17]: inactive; Activity [18]: inactive
CC(=O)OC[C@]12CC[C@H]3[C@@H](C[C@H]4O[C@]45CCCC(=O)[C@]35C)[C@]1(O)CC[C@@]2(O)[C@@](C)(O)[C@H]1CC(C)=C(C)C(=O)O1				235 nM	10600 nM	60 nM	9140 nM	1100 nM		EC50 (VCaP [8]): > 2000 nM; Activity [19]: inactive; Activity [20]: inactive
CC(=O)OC[C@]12CC[C@H]3[C@@H](C[C@H]4O[C@]45CC=CC(=O)[C@]35C)[C@]1(O)CC[C@@]2(O)[C@@](C)(O)[C@H]1C[C@H](C)[C@H](C)C(=O)O1	1050 nM	1130 nM	> 2000 nM	> 20000 nM	> 20000 nM	> 20000 nM	> 20000 nM	899 nM	> 2000 nM	
COc1cccc2c1C(=O)c1c(O)c3c(c(O)c1C2=O)C[C@@](O)(C(=O)CO)C[C@@H]3O[C@H]1C[C@H](N)[C@H](O)[C@H](C)O1 [DOXORUBICIN]	110 nM	20 nM	150 nM					340 nM	40 nM	EC50 (VCaP [8]): 670 nM; EC50 at 72 h [21]: 800 nM
Cc1sc2c(c1C)C(c1ccc(Cl)cc1)=N[C@@H](CC(=O)NCCCCNC(=O)COc1cccc3c1C(=O)N(C1CCC(=O)NC1=O)C3=O)c1nnc(C)n1-2 (stereo partly drawn)										EC50 (PC-3 [22]): 50 nM
CC(=O)OC[C@]12CC[C@H]3[C@@H](C[C@H]4O[C@]45CC=CC(=O)[C@]35C)[C@]1(O)[C@@H](OC(C)=O)C[C@@]2(O)[C@@](C)(O)[C@H]1CC(C)=C(C)C(=O)O1	1200 nM			210 nM	6000 nM	47.6 nM	14800 nM	180 nM		EC50 at 72 h [21]: > 5000 nM
C[C@H]1C[C@H]([C@](C)(O)[C@]2(O)CC[C@@]3(O)[C@@H]4C[C@H]5O[C@]56CC=CC(=O)[C@]6(C)[C@H]4CC[C@]23C)OC(=O)[C@@H]1C	290 nM	210 nM	> 2000 nM							
CC1=C(CO)C[C@H]([C@](C)(O)[C@]2(O)CC[C@@]3(O)[C@@H]4C[C@H]5O[C@]56CC=CC(=O)[C@]6(C)[C@H]4CC[C@]23C)OC1=O	2780 nM			736 nM	> 20000 nM	281 nM	> 20000 nM	2900 nM	> 5000 nM	EC50 (VCaP [8]): 1110 nM; EC50 at 72 h [21]: > 5000 nM
CC(=O)OC[C@]12CC[C@H]3[C@@H](C[C@H]4O[C@]45CC=CC(=O)[C@]35C)[C@]1(O)CC[C@@]2(O)[C@@](C)(O)[C@H]1C[C@@H](C)[C@@H](C)C(=O)O1	1060 nM	1490 nM	> 2000 nM	> 20000 nM	> 20000 nM	> 20000 nM	> 20000 nM	844 nM	> 2000 nM	
